How the values were obtained:
[1] = target: T1, Hypoxanthine-guanine phosphoribosyltransferase (Homo sapiens, UniProt P00492); assay: Inhibition of human HGPRT
T1 sequence (P00492 whole entry): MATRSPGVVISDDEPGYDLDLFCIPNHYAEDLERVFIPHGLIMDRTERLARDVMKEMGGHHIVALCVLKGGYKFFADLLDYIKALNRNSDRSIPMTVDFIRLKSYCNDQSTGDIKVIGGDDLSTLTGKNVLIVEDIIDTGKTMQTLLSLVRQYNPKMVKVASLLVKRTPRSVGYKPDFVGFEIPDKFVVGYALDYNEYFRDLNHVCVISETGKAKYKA

[2] = Inhibition of N-terminal hexa-histidine tagged Mycobacterium tuberculosis HGPRT expressed in Escherichia coli BL-21(DE3) using PRib-PP substrate and guanine
[3] = test system: Mycobacterium tuberculosis; assay: Antimycobacterial activity against Mycobacterium tuberculosis H37Rv […] assessed as inhibition of microbial growth incubated for 5 days by resazurin reduction microplate assay; format: functional; conditions: 120 h
In short: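 H37Rv grown in 7H9 with OADC, 0.5% glycerol, 0.02% tyloxapol at 37 °C to mid-exponential phase (OD600 0.4−0.8), diluted to OD600 0.001 (~2 × 10^4 CFU/mL) in 7H9S with 0.5% DMSO; serially diluted compounds; 5 days at 37 °C, then resazurin plus Tween 80; fluorescence (ex 530/em 580 nm) read 30 h later; MIC50 from signal relative to no-inhibitor minus no-bacteria controls.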

[4] = Selectivity index, ratio of CC50 for human A549 cells to MIC50 for Mycobacterium tuberculosis H37Rv […]; format: functional
In short: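 Selectivity index computed as CC50 in A549 cells divided by MIC50 against H37Rv.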

[5] = Cytotoxicity against human A549 cells assessed as inhibition of cell proliferation incubated for 4 days by Coulter counter based assay
In short: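 A549 cells seeded at 7500 per well; serially diluted compounds added 24 h later; 4 days at 37 °C; cells trypsinized and counted by Coulter Counter; CC50 (50% proliferation vs untreated) obtained by extrapolation; mean ± SEM of two or three independent tests.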

[6] = Selectivity index, ratio of Ki for human HGPRT to Ki for N-terminal hexa-histidine tagged Mycobacterium tuberculosis HGPRT
[7] = Inhibition of Mycobacterium tuberculosis HGPRT
[8] = Inhibition of Escherichia coli HGPRT
[9] = test system: Mycobacterium tuberculosis; assay: Potency index, ratio of Ki for GMP to Ki for compound against N-terminal hexa-histidine tagged Mycobacterium tuberculosis HGPRT expressed in Escherichia coli BL-21(DE3) using PRib-PP substrate and guanine

O=c1[nH]cnc2c1ncn2CCN(CCN(CCO)CCP(=O)(O)O)CCP(=O)(O)O gave a Ki [1] of 0.5 µM and a Ki [2] of 22.5 µM.
In the case of O=c1[nH]cnc2c1ncn2CCOCCP(=O)(O)O, the Ki [2] is reported as 18 µM.
In the case of CCOC(=O)[C@H](Cc1ccccc1)NP(=O)(COCC(COCP(=O)(N[C@@H](Cc1ccccc1)C(=O)OCC)N[C@@H](Cc1ccccc1)C(=O)OCC)Cn1cnc2c(=O)[nH]c(N)nc21)N[C@@H](Cc1ccccc1)C(=O)OCC, the MIC50 [3] is reported as 11 µM and the “Selectivity Index” value [4] is reported as over 27.
Work on Nc1nc2c(ncn2CCN(CCN(CCP(=O)(O)O)CCP(=O)(O)O)CCP(=O)(O)O)c(=O)[nH]1 yielded a Ki [1] of 0.03 µM and a Ki [2] of 1.6 µM.
For CCOC(=O)[C@H](Cc1ccccc1)NP(=O)(CCN(CCN(CCP(=O)(N[C@@H](Cc1ccccc1)C(=O)OCC)N[C@@H](Cc1ccccc1)C(=O)OCC)CCP(=O)(N[C@@H](Cc1ccccc1)C(=O)OCC)N[C@@H](Cc1ccccc1)C(=O)OCC)CCn1cnc2c(=O)[nH]c(N)nc21)N[C@@H](Cc1ccccc1)C(=O)OCC, the CC50 at 96 h [5] was over 300 µM, the MIC50 [3] was 4.5 µM and the “Selectivity Index” value [4] was over 67.
For O=c1[nH]cnc2c1ncn2CCN(CCN(CCP(=O)(O)O)CCP(=O)(O)O)CCP(=O)(O)O, the Ki [1] was 0.01 µM and the Ki [2] was 1.13 µM.
O=c1[nH]cnc2c1ncn2CC(COCP(=O)(O)O)COCP(=O)(O)O gave a Ki [2] of 7.7 µM.
With O=c1[nH]cnc2c1ncn2CCN(CCN(CCCO)CCP(=O)(O)O)CCP(=O)(O)O the Ki [1] was 1.64 µM, the Ki [2] was 22.7 µM and the Ratio Ki [6] was 14.
For CCOC(=O)[C@H](Cc1ccccc1)NP(=O)(CCOCC(Cn1cnc2c(=O)[nH]cnc21)OCCP(=O)(N[C@@H](Cc1ccccc1)C(=O)OCC)N[C@@H](Cc1ccccc1)C(=O)OCC)N[C@@H](Cc1ccccc1)C(=O)OCC (stereo partly drawn), the CC50 at 96 h [5] was 90 µM, the MIC50 [3] was 15 µM and the “Selectivity Index” value [4] was over 6.
For Nc1nc2c(ncn2[C@@H]2O[C@H](COP(=O)(O)O)[C@@H](O)[C@H]2O)c(=O)[nH]1, the Ki [7] was 20 µM and the Ki [8] was 526 µM.
In the case of CCOC(=O)[C@H](Cc1ccccc1)NP(=O)(CCN(CCO)CCN(CCn1cnc2c(=O)[nH]cnc21)CCP(=O)(N[C@@H](Cc1ccccc1)C(=O)OCC)N[C@@H](Cc1ccccc1)C(=O)OCC)N[C@@H](Cc1ccccc1)C(=O)OCC, the CC50 at 96 h [5] is reported as 156 µM, the MIC50 [3] is reported as 8 µM and the “Selectivity Index” value [4] is reported as over 19.5.
Nc1nc2c(ncn2CC(COCP(=O)(O)O)COCP(=O)(O)O)c(=O)[nH]1 showed a Ratio Ki [9] of 28 and a Ki [2] of 0.77 µM.
Work on O=c1[nH]cnc2c1ncn2CC(COCCP(=O)(O)O)OCCP(=O)(O)O (stereo not drawn) yielded a Ki [1] of 4 µM and a Ki [2] of over 50 µM.
For CCOC(=O)[C@H](Cc1ccccc1)NP(=O)(CCOCC(Cn1cnc2c(=O)[nH]c(N)nc21)OCCP(=O)(N[C@@H](Cc1ccccc1)C(=O)OCC)N[C@@H](Cc1ccccc1)C(=O)OCC)N[C@@H](Cc1ccccc1)C(=O)OCC (stereo partly drawn), the MIC50 [3] was 9 µM and the “Selectivity Index” value [4] was over 11.
Nc1nc2c(ncn2CCN(CCN(CCCO)CCP(=O)(O)O)CCP(=O)(O)O)c(=O)[nH]1 showed a Ki [1] of 0.04 µM, a Ki [2] of 15.9 µM and a Ratio Ki [6] of 400.
With CCOC(=O)[C@H](Cc1ccccc1)NP(=O)(COCC(COCP(=O)(N[C@@H](Cc1ccccc1)C(=O)OCC)N[C@@H](Cc1ccccc1)C(=O)OCC)Cn1cnc2c(=O)[nH]cnc21)N[C@@H](Cc1ccccc1)C(=O)OCC the MIC50 [3] was 7.5 µM and the “Selectivity Index” value [4] was over 13.
Work on Nc1nc2c(ncn2CC(COCCP(=O)(O)O)OCCP(=O)(O)O)c(=O)[nH]1 (stereo not drawn) yielded a Ratio Ki [9] of 28 and a Ki [2] of 0.69 µM.
O=c1[nH]cnc2c1ncn2CCN(CCOCCP(=O)(O)O)CCP(=O)(O)O gave a Ki [2] of over 50 µM.
Nc1nc2c(ncn2CCN(CCN(CCO)CCP(=O)(O)O)CCP(=O)(O)O)c(=O)[nH]1 showed a Ki [1] of 0.03 µM and a Ki [2] of 1.6 µM.
With CCOC(=O)[C@H](Cc1ccccc1)NP(=O)(CCN(CCO)CCN(CCn1cnc2c(=O)[nH]c(N)nc21)CCP(=O)(N[C@@H](Cc1ccccc1)C(=O)OCC)N[C@@H](Cc1ccccc1)C(=O)OCC)N[C@@H](Cc1ccccc1)C(=O)OCC the CC50 at 96 h [5] was 193 µM, the MIC50 [3] was 4.5 µM and the “Selectivity Index” value [4] was over 43.
For CCOC(=O)[C@H](Cc1ccccc1)NP(=O)(CCN(CCN(CCP(=O)(N[C@@H](Cc1ccccc1)C(=O)OCC)N[C@@H](Cc1ccccc1)C(=O)OCC)CCP(=O)(N[C@@H](Cc1ccccc1)C(=O)OCC)N[C@@H](Cc1ccccc1)C(=O)OCC)CCn1cnc2c(=O)[nH]cnc21)N[C@@H](Cc1ccccc1)C(=O)OCC, the CC50 at 96 h [5] was 28 µM, the MIC50 [3] was 4.5 µM and the “Selectivity Index” value [4] was over 6.
In the case of Nc1nc2c(ncn2CCN(CCOCCP(=O)(O)O)CCP(=O)(O)O)c(=O)[nH]1, the Ki [2] is reported as 1.4 µM.
Nc1nc2c(ncn2CCOCCP(=O)(O)O)c(=O)[nH]1 showed a Ki [2] of 1.76 µM.

— ChEMBL document CHEMBL3576832, “First Crystal Structures of Mycobacterium tuberculosis 6-Oxopurine Phosphoribosyltransferase: Complexes with GMP and Pyrophosphate and with Acyclic Nucleoside Phosphonates Whose Prodrugs Have Antituberculosis Activity” (J Med Chem, 2015)
